Compounds with a hit are over-represented: about 1.8% of the library has one in this group of screens.
GSTO1 inh: counter-screen for RBBP9 inhibitors: inhibitors of human GSTO1; P78417; recombinant GSTO1, activity-based probe fluorescence polarization; inhibition, % at 5.96 µM; actives 1.1% (n = 300,000);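 active = inhibition above the campaign mean inhibition plus 3 SD, cut at about 35% in these data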;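 also: 0% = GSTO1-1 with DMSO and 100% = wells lacking GSTO1-1 enzyme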
Apaf1 inhib: human Apaf-1 inhibition; inhibition, % at 20 µM; actives 0.71% (n = 330,000); AID 489030; reconstituted apoptosome caspase-3 activity, DEVD-Rh110 fluorescence; active = inhibition of at least 40% at 20 µM;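 also: plate controls were DMSO wells for no effect and DEVD-CHO caspase inhibitor wells for full effect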
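detection = Rh110 fluorescence intensity | test system = biochemical Apaf-1 apoptosome reconstitution | also added = cytochrome c and DEVD-Rh110 substrate | schedule = 30 min plus 50 min, RT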
Fh CTSL1 inh: blocks F. hepatica cathepsin L1 in PFM18AAP counter-screen; recombinant F. hepatica cathepsin L1, Z-Leu-Arg-MCA fluorescence; inhibition, % at 5.96 µM; actives 0.49% (n = 300,000); AID 1906;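 active = inhibition above the mean of all tested compounds plus 3 SD, set per screening campaign, cut at about 17% in these data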;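 also: 0% = plate median of test compound wells and 100% = 1 µM Z-Phe-Ala-diazomethylketone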
PAD4 inh: blocks human protein arginine deiminase 4. recombinant PAD4, RCA probe fluorescence polarization. inhibition, % at 6.36 µM. actives 0.41% (n = 330,000). AID 485272;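 active = percent inhibition above a cutoff equal to the mean of all tested compounds plus 3 SD, cut at about 15% in these data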;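 also: 0% = PAD4 with RCA probe and DMSO and 100% = probe without PAD4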
TDP2 inh: TDP2 (human) inhibition, absorbance primary screen | O95551 | recombinant TDP2, T5PNP hydrolysis, p-nitrophenol absorbance 415 nm | inhibition, % at 12.8 µM | actives 0.34% (n = 370,000);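 active = inhibition above the mean of all tested compounds plus 3 SD, set per campaign, cut at about 25% in these data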;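 also: 0% = DMSO with enzyme and 100% = buffer with substrate but no TDP2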
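System: recombinant human TDP2 / Amount: 120 nM TDP2 per well / Also added: 5 mM T5PNP chromogenic substrate / Doses: 12.8 µM single point, 1% DMSO / Incubation: 2 h at 37 °C / Detection: p-Nitrophenol epi absorbance / Evaluation: % inhibition relative to enzyme-containing and enzyme-free wells / Repeats: singlicate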
GSTO1 inh conf: GSTO1 (human) inhibition, confirmation. shares compounds with GSTO1 inh. recombinant GSTO1, probe fluorescence polarization. inhibition, % at 5.96 µM. actives 54% (n = 2,400);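 active = inhibition above the primary screen's cutoff, its mean inhibition plus 3 SD, cut at about 35% in these data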;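 also: loss of polarization as inhibitors block binding of rhodamine sulfonate ester activity probe; 0% = GSTO1 with DMSO and 100% = wells lacking GSTO1 enzyme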
PAD4 FP conf: confirmation of human PAD4 inhibitors | recombinant PAD4, RCA probe fluorescence polarization | AID 488796 | inhibition, % at 6.36 µM | shares compounds with PAD4 inh | actives 28% (n = 1,200);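 active = mean inhibition across replicates above the hit cutoff set by the earlier primary screen, cut at about 15% in these data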;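 also: inhibitors block active-site labeling by the probe so polarization falls; 0% = PAD4 with probe and DMSO and 100% = probe without PAD4 enzyme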
Apaf-1 inh conf2: Apaf-1 inhibition, single-dose confirmed. inhibition, % at 20 µM. actives 25% (n = 1,800). shares compounds with Apaf1 inhib. AID 504614. reconstituted apoptosome, caspase-3 DEVD-Rh110 fluorescence;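 active = mean inhibition of at least 40% at 20 µM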;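 also: plate controls were DMSO wells for no effect and DEVD-CHO caspase inhibitor control wells for full effect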
Rh110 quench: Rh110 signal interference in Apaf-1 inhibitor counter-screen | shares compounds with Apaf1 inhib | Rh110 fluorescence interference, quenched caspase reaction | activation (fluorescence interference), % at 20 µM | 1,800 tested, under 10 active;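 active = signal rise of 40% or more at 20 µM, treated as a fluorescence artifact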
Apaf1 inh interf: Apaf-1 inhibitor counter-screen fluorescence artifact; AID 588538; fluorescence interference counterscreen, Apaf-1 assay format; IC50, µM; shares compounds with Apaf1 inhib; 460 tested, under 10 active; call rule not given here
* hit, by the source's call; · = no result shown; ! = repeats disagree.

SMILES	GSTO1 inh	Apaf1 inhib	Fh CTSL1 inh	PAD4 inh	TDP2 inh	GSTO1 inh conf	Apaf-1 inh conf2	Rh110 quench	Apaf1 inh interf	others
CC(C)CCNC(=O)C1CCCN(C(=O)c2ccc3c(c2)NC(=O)CS3)C1 (stereo not given)	·	·	·	·	-3	·	·	·	·
Nc1ccc(Oc2ncccn2)cc1	65*	44*	-1	8	-6	9	52*	8	>100
O=C1C(Cl)=C(NCc2cccnc2)C(=O)c2ccccc21	77*	85*	27*	21*	11	57*	65*	8	>100	PAD4 FP conf=-7
O=C1COc2ccccc2C(c2nnnn2Cc2ccccc2)N1Cc1cccs1 (stereo not given)	·	·	·	·	-4	·	·	·	·
CC(NS(=O)(=O)c1ccc(Br)cc1)C(c1cccs1)N1CCOCC1 (stereo not given)	3	5	-1	0	9	·	·	·	·
COc1ccc2c(c1)CC/C(=C\Nc1ccc3c(c1)OCO3)C2=O	69*	78*	0	4	4	62*	47*	4	>100
COc1ccc(S(=O)(=O)/N=C2\C=C(Nc3ccc(O)cc3)C(=O)c3ccccc32)cc1	94*	96*	92*	62*	67*	89*	98*	5	>100	PAD4 FP conf=58*
COc1ccc(N2C(=O)[C@@H]3[C@H](C2=O)[C@H]2c4ccccc4C=CN2[C@@H]3C(C)=O)cc1	23	·	11	-6	16	·	·	·	·
Nc1ncnc(N)c1NC(=O)c1ccccc1	·	·	·	·	0	·	·	·	·
COC(=O)C1=C(C)N(C)C(=NCc2cccc(C(F)(F)F)c2)NC1c1ccccc1 (stereo not given)	·	·	·	·	2	·	·	·	·
Cc1cc(Cl)c2oc(C(=O)N3CCOCC3)c(C)c2c1	·	·	·	·	-5	·	·	·	·
COC(=O)CCCC1=CC2=CC(=O)C(C)(OC(=O)c3cccs3)C(=O)C2=CN1Cc1ccco1 (stereo not given)	18	15	1	-5	-1	·	·	·	·
COc1ccc(C2C(C(=O)Nc3cc(Cl)ccc3F)CCC(=O)N2c2ccc(OC)cc2)cc1 (stereo not given)	·	·	·	·	14	·	·	·	·
c1cc2c3c(cccc3c1)NC1(CCCCCC1)N2	53*	49*	6	0	15	21	57*	-4	>100
Cc1ccc(SC2=C(Sc3ccc(C)cc3)C(=O)c3ccccc3C2=O)cc1	71*	64*	-6	-9	18	24	32	7	·
CC(=O)Nc1ccc(NC2=C/C(=N/S(=O)(=O)c3cccs3)c3ccccc3C2=O)cc1	87*	90*	102*	65*	77*	86*	94*	-5	>100	PAD4 FP conf=45*
CCc1ccc(OCC(=O)N/N=C2\CC(=O)c3ccccc32)cc1	61*	84*	6	25*	·	25	54*	10	>100	PAD4 FP conf=-8
COc1cccc(CNC(=O)C[C@H]2CC[C@H]3[C@@H](COc4ccc(NC(=O)c5cccs5)cc4C(=O)N3C)O2)c1	·	·	·	·	-1	·	·	·	·
Cn1cc(C(=O)N/N=C/c2ccc([N+](=O)[O-])cc2)c2ccccc21	-12	-16	1	1	0	·	·	·	·
Oc1ccc(NCc2ccccc2OCc2ccccc2)cc1	84*	90*	2	-6	12	7	18	6	·
O=C(Oc1ccc2ccccc2c1)c1ccco1	9	11	-35	-4	-1	·	·	·	·
COc1ccc(C(=O)c2c(C(F)(F)F)oc3c2C(=O)c2ccccc2C3=O)cc1	63*	79*	28*	30*	·	66*	84*	14	>100	PAD4 FP conf=22*
COC(=O)CCC(=O)OC1(C)C(=O)C=C2C=C(C3CC3)N(c3ccc(CO)cc3)C=C2C1=O (stereo not given)	21	6	-6	-5	·	·	·	·	·
CN1CCc2cccc3c2[C@H]1Cc1ccc(O)c(O)c1-3	89*	42*!	-6	6	-13	6	6	7	·
